According to ChEMBL document CHEMBL4610036, “Discovery of small molecule antagonists of chemokine receptor CXCR6 that arrest tumor growth in SK-HEP-1 mouse xenografts as a model of hepatocellular carcinoma” (Bioorg Med Chem Lett, 2020):
pIC50: −log10 of the molar value. The source made the active and inactive calls. The rule behind the calls is not given here.

Tests used:
[1] = molecular target: T1, C-X-C chemokine receptor type 6 (Homo sapiens, UniProt O00574); assay: Antagonist activity at Prolink-tagged human CXCR6 receptor assessed as inhibition of forskolin-induced cAMP accumulation by DiscoveRx cell based assay relative to control; type: functional; design: concentration or dose not given beside the values
Procedure, shortened: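 CXCR6 β-arrestin cells in OptiMEM with 2% FBS, 500 cells/well, grown overnight; compounds added, then forskolin with 20 nM CXCL16 (stock concentrations) in HBSS/HEPES/BSA with RO-20-1724, 30 min at room temperature. cAMP read by LANCE Ultra TR-FRET after a further 30 min. Hill slope fixed at 1; at least two runs on different days, averaged pIC50 ± SD.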
Target sequence in this assay (O00574 whole entry, looked up): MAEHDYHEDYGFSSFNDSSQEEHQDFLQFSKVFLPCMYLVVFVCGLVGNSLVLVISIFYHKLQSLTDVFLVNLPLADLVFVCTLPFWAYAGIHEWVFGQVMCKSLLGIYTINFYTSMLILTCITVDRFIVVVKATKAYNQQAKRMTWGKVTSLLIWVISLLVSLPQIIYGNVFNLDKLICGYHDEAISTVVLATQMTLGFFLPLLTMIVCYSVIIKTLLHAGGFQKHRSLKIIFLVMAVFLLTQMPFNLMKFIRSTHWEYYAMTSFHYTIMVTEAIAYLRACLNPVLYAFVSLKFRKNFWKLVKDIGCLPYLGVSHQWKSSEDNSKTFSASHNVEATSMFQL

[2] = molecular target: T1, C-X-C chemokine receptor type 6; assay: Antagonist activity at Prolink-tagged human CXCR6 receptor assessed as inhibition of CXCL16-induced beta-arrestin recruitment by DiscoveRx cell based assay relative to control; design: concentration or dose not given beside the values
Procedure, shortened: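 CXCR6 β-arrestin cells in assay media without G418/hygromycin, 800 cells/well, grown overnight at 37 °C; compounds added acoustically (DMSO ≤0.3%), then 20 nM CXCL16 (final) for 90 min at 37 °C. PathHunter luminescence read. Normalized between CXCL16-alone and no-ligand wells; four-parameter fit with Hill slope fixed at 1; at least two runs on different days, averaged pIC50 ± SD.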
Target sequence in this assay (O00574 whole entry, looked up): as above

[3] = molecular target: T1, C-X-C chemokine receptor type 6; assay: Antagonist activity at Prolink-tagged human CXCR6 receptor assessed as inhibition of CXCL16-induced beta-arrestin recruitment by DiscoveRx cell based assay
Target sequence in this assay (O00574 whole entry): as the sequence (O00574 whole entry, looked up) above

[4] = molecular target: T1, C-X-C chemokine receptor type 6; assay: Antagonist activity at Prolink-tagged human CXCR6 receptor assessed as inhibition of forskolin-induced cAMP accumulation by DiscoveRx cell based assay; type: functional
Procedure, shortened: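 Lance Ultra TR-FRET cAMP assay in CXCR6 β-arrestin cells, 500 cells/well in OptiMEM/2% FBS, grown overnight. Compound added, then forskolin (2.5 mM stock) in HBSS/HEPES/BSA/RO-20-1724 with or without 20 nM CXCL16, 30 min at room temperature. Eu-cAMP tracer and ULight anti-cAMP antibody added, read after 30 min. Curve fit with Hill slope 1; ≥2 independent runs.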
Target sequence in this assay (O00574 whole entry): as the sequence (O00574 whole entry, looked up) above

COc1cc(OC)cc(C(=O)N[C@@H]2C[C@H]3CCC[C@@H](C2)N3CC(=O)Nc2ccc(Cl)cc2)c1
inhibition [1]: inactive | inhibition [2]: inactive | pIC50 [3]: < 4.40 | pIC50 [4]: < 4.40

COc1cc(C(=O)N[C@@H]2C[C@H]3CCC[C@@H](C2)N3Cc2nc3ccc(Cl)cc3s2)cc(OC)c1OC
inhibition ([1]; concentration not given here): 83% | inhibition ([2]; concentration not given here): 103% | pIC50 [3]: 6.57 | pIC50 [4]: 4.85

COc1ccc(C(=O)N[C@@H]2C[C@H]3CCC[C@@H](C2)N3CC(=O)Nc2ccc(Cl)cc2)cc1
inhibition ([1]; concentration not given here): 94% | inhibition [2]: inactive | pIC50 [3]: < 4.40 | pIC50 [4]: 5.23

COc1cc(C(=O)N[C@@H]2C[C@H]3CCC[C@@H](C2)N3CC(=O)Nc2ccccc2C)cc(OC)c1OC
inhibition ([1]; concentration not given here): 101% | inhibition ([2]; concentration not given here): 104% | pIC50 [3]: 6.10 | pIC50 [4]: 5.03

COc1ccccc1CN1[C@@H]2CCC[C@H]1C[C@H](NC(=O)c1cc(OC)c(OC)c(OC)c1)C2
inhibition [1]: inactive | inhibition [2]: inactive | pIC50 [3]: < 4.30 | pIC50 [4]: < 4.30

COc1cc(C(=O)N[C@@H]2C[C@H]3CC[C@@H](C2)N3CC(=O)Nc2ccccc2)cc(OC)c1OC
inhibition [1]: inactive | inhibition ([2]; concentration not given here): 63% | pIC50 [4]: < 4.40

COc1cc(C(=O)N[C@@H]2C[C@H]3CCC[C@@H](C2)N3CC(=O)Nc2cc(Cl)ccc2Cl)cc(OC)c1OC
inhibition ([1]; concentration not given here): 101% | inhibition ([2]; concentration not given here): 99% | pIC50 [3]: 6.89 | pIC50 [4]: 6.15

COc1cc(C(=O)NC2CCN(CC(=O)Nc3ccccc3)CC2)cc(OC)c1OC
inhibition [1]: inactive | inhibition [2]: inactive | pIC50 [3]: < 4.40 | pIC50 [4]: < 4.40

COc1cc(C(=O)N[C@@H]2C[C@H]3CCC[C@@H](C2)N3CC(=O)Nc2cccc(Cl)c2Cl)cc(OC)c1OC
inhibition ([1]; concentration not given here): 39 to 78% | inhibition ([2]; concentration not given here): 96 to 102% | pIC50 [3]: 6.80 to 6.92 | pIC50 [4]: 4.59 to 6.39

COc1cc(C(=O)N[C@@H]2C[C@H]3CCC[C@@H](C2)N3CC(=O)Nc2cccc(F)c2)cc(OC)c1OC
inhibition ([1]; concentration not given here): 103% | inhibition ([2]; concentration not given here): 104% | pIC50 [3]: 6.08 | pIC50 [4]: 5.07

COc1ccccc1NC(=O)CN1[C@@H]2CCC[C@H]1C[C@H](NC(=O)c1cc(OC)c(OC)c(OC)c1)C2
inhibition ([1]; concentration not given here): 100% | inhibition ([2]; concentration not given here): 102% | pIC50 [3]: 5.68 | pIC50 [4]: 4.83

COc1cc(C(=O)N[C@H]2C[C@H]3CCC[C@@H](C2)N3CC(=O)Nc2ccccc2)cc(OC)c1OC
inhibition ([1]; concentration not given here): 70% | inhibition [2]: inactive | pIC50 [3]: < 4.40 | pIC50 [4]: 4.39

COc1cc(C(=O)N[C@@H]2C[C@H]3CCC[C@@H](C2)N3CC(=O)Nc2cc(C)ccc2C)cc(OC)c1OC
inhibition ([1]; concentration not given here): 108% | inhibition ([2]; concentration not given here): 105% | pIC50 [3]: 6.21 | pIC50 [4]: 4.78

COc1cc(C(=O)N[C@@H]2C[C@H]3CCC[C@@H](C2)N3Cc2ccccc2Cl)cc(OC)c1OC
inhibition ([1]; concentration not given here): 101% | inhibition ([2]; concentration not given here): 99% | pIC50 [3]: 5.17 | pIC50 [4]: 4.94

COc1cc(C(=O)N[C@@H]2C[C@H]3CCC[C@@H](C2)N3CC(=O)Nc2ccc(Cl)c(Cl)c2)cc(OC)c1OC
inhibition ([1]; concentration not given here): 101% | inhibition ([2]; concentration not given here): 103% | pIC50 [3]: 6.46 | pIC50 [4]: 5.74

COc1ccc(CN2[C@@H]3CCC[C@H]2C[C@H](NC(=O)c2cc(OC)c(OC)c(OC)c2)C3)cc1
inhibition [1]: inactive | inhibition [2]: inactive | pIC50 [3]: < 4.30 | pIC50 [4]: < 4.30

COc1cccc(NC(=O)CN2[C@@H]3CCC[C@H]2C[C@H](NC(=O)c2cc(OC)c(OC)c(OC)c2)C3)c1
inhibition ([1]; concentration not given here): 93% | inhibition ([2]; concentration not given here): 96% | pIC50 [3]: 5.24 | pIC50 [4]: 4.29

COc1cc(C(=O)N[C@@H]2C[C@H]3CCC[C@@H](C2)N3Cc2cc3ccccc3[nH]2)cc(OC)c1OC
inhibition [1]: inactive | inhibition ([2]; concentration not given here): 64% | pIC50 [3]: 4.63 | pIC50 [4]: < 4.30

COc1cc(C(=O)N[C@@H]2C[C@H]3CCC[C@@H](C2)N3CC(=O)Nc2ccccc2C(F)(F)F)cc(OC)c1OC
inhibition ([1]; concentration not given here): 105% | inhibition ([2]; concentration not given here): 101% | pIC50 [3]: 6.19 | pIC50 [4]: 5.10

COc1cc(C(=O)N[C@@H]2C[C@H]3CCC[C@@H](C2)N3CC(=O)c2nc3ccccc3s2)cc(OC)c1OC
inhibition [1]: inactive | inhibition ([2]; concentration not given here): 75% | pIC50 [3]: 4.90 | pIC50 [4]: < 4.30

COc1cc(C(=O)N[C@@H]2C[C@H]3CCC[C@@H](C2)N3CC(=O)Nc2ccccc2F)cc(OC)c1OC
inhibition ([1]; concentration not given here): 99% | inhibition ([2]; concentration not given here): 103% | pIC50 [3]: 6.21 | pIC50 [4]: 5.19

COc1ccc(NC(=O)CN2[C@@H]3CCC[C@H]2C[C@H](NC(=O)c2cc(OC)c(OC)c(OC)c2)C3)cc1
inhibition [1]: inactive | inhibition ([2]; concentration not given here): 76% | pIC50 [3]: 4.72 | pIC50 [4]: < 4.40

COc1cc(C(=O)N[C@@H]2C[C@H]3CCC[C@@H](C2)N3CCc2nc3ccccc3s2)cc(OC)c1OC
inhibition [1]: inactive | inhibition [2]: inactive | pIC50 [3]: < 4.30 | pIC50 [4]: < 4.30

COc1cc(C(=O)N[C@@H]2C[C@H]3CCC[C@@H](C2)N3CC(=O)Nc2ccc(Cl)cc2Cl)cc(OC)c1OC
inhibition ([1]; concentration not given here): 105% | inhibition ([2]; concentration not given here): 105% | pIC50 [3]: 6.80 | pIC50 [4]: 6.05

COc1cc(C(=O)N[C@@H]2C[C@H]3CCC[C@@H](C2)N3CC(=O)Nc2cc(Cl)cc(Cl)c2)cc(OC)c1OC
inhibition ([1]; concentration not given here): 96% | inhibition ([2]; concentration not given here): 104% | pIC50 [3]: 6.51 | pIC50 [4]: 5.89

COc1cccc(C(=O)N[C@@H]2C[C@H]3CCC[C@@H](C2)N3CC(=O)Nc2ccc(Cl)cc2)c1
inhibition ([1]; concentration not given here): 87% | inhibition [2]: inactive | pIC50 [3]: < 4.40 | pIC50 [4]: 4.84

COc1cc(C(=O)N[C@@H]2C[C@H]3CCC[C@@H](C2)N3CC(=O)Nc2c(C)cccc2C)cc(OC)c1OC
inhibition [1]: inactive | inhibition [2]: inactive | pIC50 [3]: < 4.40 | pIC50 [4]: < 4.40

COc1cc(C(=O)N[C@@H]2C[C@H]3CCC[C@@H](C2)N3Cc2nc3cc(Cl)ccc3s2)cc(OC)c1OC
inhibition ([1]; concentration not given here): 90% | inhibition ([2]; concentration not given here): 100% | pIC50 [3]: 6.77 | pIC50 [4]: 5.49

CCOC(=O)c1ccccc1NC(=O)CN1[C@@H]2CCC[C@H]1C[C@H](NC(=O)c1cc(OC)c(OC)c(OC)c1)C2
inhibition ([1]; concentration not given here): 96% | inhibition ([2]; concentration not given here): 79% | pIC50 [3]: 5.80 | pIC50 [4]: 5.16

COc1cccc(CN2[C@@H]3CCC[C@H]2C[C@H](NC(=O)c2cc(OC)c(OC)c(OC)c2)C3)c1
inhibition [1]: inactive | inhibition [2]: inactive | pIC50 [3]: < 4.30 | pIC50 [4]: < 4.30

COc1cc(C(=O)N[C@@H]2C[C@H]3CCC[C@@H](C2)N3Cc2cn3ccccc3n2)cc(OC)c1OC
inhibition [1]: inactive | inhibition [2]: inactive | pIC50 [3]: < 4.30 | pIC50 [4]: < 4.30

COc1cc(C(=O)N[C@@H]2C[C@H]3CCC[C@@H](C2)N3Cc2ccc(Cl)cc2)cc(OC)c1OC
inhibition ([1]; concentration not given here): 58% | inhibition ([2]; concentration not given here): 90% | pIC50 [3]: 4.63 | pIC50 [4]: 4.41

COc1cc(C(=O)N[C@@H]2C[C@H]3CCC[C@@H](C2)N3CC(=O)Nc2ccc(F)cc2)cc(OC)c1OC
inhibition ([1]; concentration not given here): 90% | inhibition ([2]; concentration not given here): 100% | pIC50 [3]: 5.24 | pIC50 [4]: 4.51

COc1cc(C(=O)N[C@@H]2C[C@H]3CCC[C@@H](C2)N3CC(=O)Nc2cccc(Br)c2)cc(OC)c1OC
inhibition ([1]; concentration not given here): 92% | inhibition ([2]; concentration not given here): 104% | pIC50 [3]: 6.46 | pIC50 [4]: 5.42

COc1cc(C(=O)N[C@@H]2C[C@H]3CCC[C@@H](C2)N3CC(=O)Nc2ccccc2)cc(OC)c1OC
inhibition ([1]; concentration not given here): 86% | inhibition ([2]; concentration not given here): 65% | pIC50 [3]: 5.24 | pIC50 [4]: 4.51

COc1cc(C(=O)N[C@@H]2C[C@H]3CCC[C@@H](C2)N3Cc2cc3ccccc3s2)cc(OC)c1OC
inhibition ([1]; concentration not given here): 49% | inhibition ([2]; concentration not given here): 93% | pIC50 [3]: 6.05 | pIC50 [4]: 4.60

COc1cc(C(=O)N[C@@H]2C[C@H]3CCC[C@@H](C2)N3Cc2ccc3ccccc3n2)cc(OC)c1OC
inhibition ([1]; concentration not given here): 88% | inhibition ([2]; concentration not given here): 88% | pIC50 [3]: 5.17 | pIC50 [4]: 4.39

COc1cc(C(=O)N[C@@H]2C[C@H]3CCC[C@@H](C2)N3CC(=O)Nc2cccc(Cl)c2)cc(OC)c1OC
inhibition ([1]; concentration not given here): 97% | inhibition ([2]; concentration not given here): 105% | pIC50 [3]: 6.39 | pIC50 [4]: 5.37

COc1cc(C(=O)N[C@@H]2C[C@H]3CCC[C@@H](C2)N3CC(=O)Nc2ccccc2C#N)cc(OC)c1OC
inhibition ([1]; concentration not given here): 105% | inhibition ([2]; concentration not given here): 91% | pIC50 [3]: 6.03 | pIC50 [4]: 5.15

COc1cc(C(=O)N[C@@H]2C[C@H]3CCC[C@@H](C2)N3Cc2nc3cccc(Cl)c3s2)cc(OC)c1OC
inhibition ([1]; concentration not given here): 93% | inhibition ([2]; concentration not given here): 102% | pIC50 [3]: 6.59 | pIC50 [4]: 5.05
